Rpn11 block: blocks the human proteasome subunit Rpn11; AID 588493; inhibition, % at 20 µM; human 26S proteasome, Ub4-pepOG fluorescence polarization; 20S core pre-blocked with epoxomicin; actives 0.59% (n = 360,000); O00487;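 active = inhibition at 20 µM, scaled to each plate's controls, above about 33%, limit read from the data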
LMPTP block: blocks human LMPTP phosphatase | P24666 | recombinant LMPTP-A, OMFP fluorogenic substrate, fluorescence intensity | inhibition, % at 20 µM | actives 0.22% (n = 360,000) | AID 651560;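 active = compounds that cut the enzyme signal by at least half of the control window in the single-dose screen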
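Test system – LMPTP-A phosphatase enzyme · Quantity – 0.625 nM LMPTP-A final · Reagent – OMFP substrate, 400 µM final · Dosing – one test concentration per compound, 20 µM, with 3% DMSO overall · Timing – 50 min enzyme reaction at room temperature, protected from light · Detection – fluorescence intensity · Controls – substrate-only low control, DMSO enzyme-plus-substrate high control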
DNMT1 block: blocks human DNA methyltransferase DNMT1; AID 588458; DNMT1 molecular beacon, Hinp1I cleavage, fluorescence; actives 0.83% (n = 360,000); P26358; inhibition (reported as % activation of signal), % at 10 µM; in the data active = inhibition above about 50%
STEP block: blocks human striatal-enriched tyrosine phosphatase | recombinant STEP, OMFP fluorogenic substrate, fluorescence | actives 0.25% (n = 360,000) | inhibition, % at 20 µM;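 active = inhibition at 20 µM, scaled per plate between control wells, above about 37%, limit read from the data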
Target sequence (P54829 whole entry, looked up): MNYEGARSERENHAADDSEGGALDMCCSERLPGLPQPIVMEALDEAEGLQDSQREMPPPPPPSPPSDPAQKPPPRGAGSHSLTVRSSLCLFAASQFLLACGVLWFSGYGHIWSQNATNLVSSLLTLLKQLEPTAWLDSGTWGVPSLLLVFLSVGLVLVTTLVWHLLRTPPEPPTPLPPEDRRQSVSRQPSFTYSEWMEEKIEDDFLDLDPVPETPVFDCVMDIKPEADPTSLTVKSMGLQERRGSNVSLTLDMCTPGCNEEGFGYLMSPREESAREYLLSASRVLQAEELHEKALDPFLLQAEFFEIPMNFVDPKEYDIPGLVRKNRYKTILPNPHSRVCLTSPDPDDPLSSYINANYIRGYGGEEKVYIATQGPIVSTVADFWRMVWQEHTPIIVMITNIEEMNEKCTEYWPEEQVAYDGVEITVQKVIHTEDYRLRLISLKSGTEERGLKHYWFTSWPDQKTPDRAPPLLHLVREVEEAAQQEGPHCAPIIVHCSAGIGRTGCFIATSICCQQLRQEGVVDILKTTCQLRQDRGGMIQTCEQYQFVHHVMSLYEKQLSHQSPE
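Assay system: isolated STEP enzyme / Timing: 20 min at room temperature, dark / Doses: 20 µM, 1% DMSO / Technique: fluorescence intensity, excitation 480 nm, emission 540 nm / Reagent: fluorogenic phosphatase substrate OMFP at 25 µM final / Measure: percent inhibition scaled to no-enzyme and uninhibited-enzyme controls, plate-pattern corrected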
Scp-1 inhibitor: inhibitors of human Scp-1 phosphatase | Recombinant Scp1, phosphopeptide, malachite green phosphate absorbance | AID 493091 | actives 0.88% (n = 340,000) | Q9GZU7 | inhibition, % at 20 µM;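 active = inhibition above about 50% at 20 µM, limit read from the data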
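Test system – truncated SCP-1 phosphatase (76-261aa) · Reagent – Phosphorylated 17-residue peptide substrate · Incubation – 45 min room-temperature reaction, 5 min colour, 30 min stabiliser · Detection – colorimetric phosphate reagent with accelerator and stabiliser, absorbance at 630 nm · Measure – % inhibition at 20 µM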
SUMO1-SIM PPI: alters human SUMO1 binding to SIM partners; SUMO1 binding to a labelled peptide, TR-FRET, 1 h; inhibition, % at 20 µM; actives 0.33% (n = 360,000); AID 602429; in the data active = inhibition above about 37%
Target sequence (P63165 whole entry, looked up): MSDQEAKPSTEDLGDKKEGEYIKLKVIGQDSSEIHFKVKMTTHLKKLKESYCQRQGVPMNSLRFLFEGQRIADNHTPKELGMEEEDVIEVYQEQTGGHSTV
Scp1 confirm: confirmation of human Scp-1 phosphatase inhibitors. shares compounds with Scp-1 inhibitor. recombinant SCP-1 catalytic domain, phosphate release, malachite green absorbance. inhibition, % at 20 µM. actives 61% (n = 2,500). AID 540281
Scp-1 MG ctr: interferes with malachite green readout, flagging false Scp-1 hits; shares compounds with Scp-1 inhibitor; Colorimetric interference counterscreen, malachite green absorbance 630 nm; apparent inhibition (interference), % at 20 µM; 2,500 tested, under 10 active; AID 540313;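 note: compounds added after enzyme reaction finished so only phosphate colour detection is probed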
Scp1 DSF: binds human Scp-1, shifting its melting temperature; shares compounds with Scp-1 inhibitor; Recombinant SCP1, Sypro Orange thermal shift Tm; thermal shift relative to vanadate control, % at 40 µM; actives 25% (n = 1,500); AID 540329;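 active = substances whose mean melting-temperature shift, as a percentage of the reference inhibitor's shift, reaches about 5.3%, limit read from the data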
Numbers stand for hits; - = inactive; . = no result shown. The list is not random: actives were taken first. Their share in the collection is about 2.3%.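 Rule for the calls, unless noted: active = inhibition of at least 30% at 20 µM; inactive = the rest.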

SMILES	Rpn11 block	LMPTP block	DNMT1 block	STEP block	Scp-1 inhibitor	SUMO1-SIM PPI	Scp1 confirm	Scp-1 MG ctr	Scp1 DSF
Cc1ccccc1/C=C/c1cccc[n+]1C	-	-	-	-	92.7	-	-	-	.
Cc1ccc(NC(=O)CN2C(=O)S/C(=C\c3ccc(C(=O)O)cc3)C2=O)cc1	-	-	-	-	-	-	.	.	.
O=C(CN1C(=O)NC2(CCCCC2)C1=O)NCC(=O)Nc1ccc(F)c(F)c1	-	-	-	-	-	-	-	-	.
CCC1(CC)NC(=O)N(CC(=O)OCC(=O)Nc2ccccc2OC(F)F)C1=O	-	-	-	-	-	-	-	-	.
Cc1ccc(S(=O)(=O)N2CCCC2C(=O)OCc2ccco2)cc1 (configuration not stated)	-	-	-	-	77	-	69	-	-
CCOc1ccc(C2C([N+](=O)[O-])=C(C)N(C)C(=O)N2C)cc1OC (configuration not stated)	-	-	-	-	-	-	.	.	.
CC(=O)c1c(C)n(C)c2ccc(OC(=O)c3ccc([N+](=O)[O-])cc3)cc12	-	-	-	-	59	-	-	-	.
COc1cc(/C=C(/C#N)C(=O)Nc2ccccc2)ccc1OCc1ccc(C(=O)O)cc1	-	-	-	-	82	-	58	-	-
CCOC(=O)C1=CCN(S(=O)(=O)c2ccc(C)cc2)C1c1cccc2ccccc12 (configuration not stated)	-	-	-	-	.	-	.	.	.
COc1ccccc1C1C2=C(N=C3SCC(=O)N31)c1ccccc1CC2 (configuration not stated)	-	-	-	-	-	-	.	.	.
CCSc1nc2c([nH]1)c(=O)n(C)c(=S)n2C	-	-	-	-	61.0	-	75.5	-	-
CC(=O)Nc1ccc(NC(=S)NC(=O)/C=C/c2ccc(Cl)cc2)cc1	-	-	-	-	-	-	.	.	.
COC(=O)c1ccc(/C=N/NC(=O)C2CC(=O)N(c3ccc(OC)cc3)C2)cc1 (configuration not stated)	-	-	-	-	-	-	.	.	.
COc1cc(/C=N/NC(=O)c2cccc([N+](=O)[O-])c2)ccc1O	-	-	-	-	89	-	-	-	.
Cn1c(SCC(=O)Nc2ncc(C(F)(F)F)cc2Cl)nnc1-c1ccc(Cl)cc1	-	-	-	-	61.6	-	-	-	.
C/C=C/C(=O)N1CC2(CC(c3cccc(NC(=O)CC)c3)=NO2)C[C@H]1C(N)=O (some centres not stated)	-	-	-	-	-	-	.	.	.
CCOC(=O)CN1C(=O)N[C@@H](c2cccs2)C(C(=O)OC)=C1C	-	-	-	-	57.7	-	-	-	.
O=S(=O)(c1ccc(OC(F)(F)F)cc1)N1CCCC(N2CCOCC2)C1 (configuration not stated)	-	-	-	-	-	-	.	.	.
Cc1cccc(/C=C\c2nc3ccccc3c(=O)[nH]2)c1	-	-	-	-	-	-	.	.	.
Clc1cc(CSc2ccccc2)nc(-c2ccccc2)n1	-	-	-	-	61.4	-	35.7	-	-
CC(CC(=O)N(CCC1=CCCCC1)c1c(N)n(Cc2ccccc2)c(=O)[nH]c1=O)c1ccccc1 (configuration not stated)	-	-	-	-	-	-	.	.	.
CC(=O)N1N=C(c2ccccc2)CC1c1cccs1 (configuration not stated)	-	-	-	-	-	-	.	.	.
O=C(CSc1nc2c(sc3ccccc32)c(=O)n1CCO)NCc1ccco1	-	-	-	-	73.9	-	63.9	-	-
COc1ccc(N=C2NC(=O)/C(=C/C=C/c3ccccc3)S2)cc1	-	-	-	-	-	-	.	.	.
COC(=O)c1sc2nc(CN3CCN(c4ccc(OC)cc4)CC3)[nH]c(=O)c2c1C	-	-	-	-	-	-	.	.	.
SMILES	Rpn11 block	LMPTP block	DNMT1 block	STEP block	Scp-1 inhibitor	SUMO1-SIM PPI	Scp1 confirm	Scp-1 MG ctr	Scp1 DSF
O=S1(=O)N=C(N2CCCc3ccccc32)c2ccccc21	-	-	-	-	-	-	.	.	.
Cc1c(C(=O)OCC[N+]2(C)CCCCC2)oc2ccccc12	-	-	-	-	88.8	-	-	-	.
O=C(CSc1nc(-c2ccc(F)cc2)cs1)NC(=O)NCc1ccco1	-	-	-	-	74	-	39	-	-
N#Cc1ccccc1S(=O)(=O)N1CCN(C(=O)CN2C(=O)NC3(CCCC3)C2=O)CC1	-	-	-	-	-	-	.	.	.
Cc1cc(Cl)ccc1NC(=O)CCC(=O)N/N=C/c1cc([N+](=O)[O-])ccc1O	-	-	-	-	55	-	66	-	-
COc1ccc(CNC(=O)CSc2nnc3c(n2)[nH]c2ccc(F)cc23)cc1	-	-	-	-	62.2	-	31.1	-	-
COc1ccc(CCN2CCCn3c2nc2c3c(=O)[nH]c(=O)n2C)cc1OC	-	-	-	-	-	-	.	.	.
COc1ccc2cc(CCNS(=O)(=O)c3ccc(NC(C)=O)cc3)c(=O)[nH]c2c1	-	-	-	-	-	-	.	.	.
CC(C)CCN1CCN(Cc2cccc(C(F)(F)F)c2)CC1CCO (configuration not stated)	-	-	-	-	-	-	.	.	.
C#Cc1ccc([C@H]2C=C(C(=O)O)O[C@@H](OCc3ccc(CO)cc3)C2)cc1	-	-	-	-	50.4	-	47.6	-	-
Cn1c(N)c(C(=O)COC(=O)c2ncc(Cl)c(Cl)c2Cl)c(=O)n(C)c1=O	-	-	-	-	-	-	.	.	.
Cc1c(C(=O)N2CCNCC2)oc2ccccc12	-	-	-	-	-	-	.	.	.
COc1ccccc1Oc1nc2c(c(=O)n(Cc3ccccc3F)c(=O)n2C)n1C	-	-	-	-	67.5	-	-	-	.
O=C(O)CC(Sc1n[nH]c(=S)s1)C(=O)O (configuration not stated)	-	-	-	-	79.2	-	35.6	-	-
COC(=O)c1nnn(-c2nonc2N)c1CSc1nnc(C)s1	-	-	-	-	50.9	-	-	-	.
